SR-BI DiI-HDL act: activators of SR-BI mediated DiI-HDL uptake, primary screen, ldlA[mSR-BI] CHO cells, DiI fluorescence; 320,000 compounds, 0.096% hits; AID 504775, 2011; 3 h; 100 = double the neutral-control signal; activation, % at 12.5 µM;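 active = mean replicate activation of at least 60% and every replicate at or above 60%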;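 also: 0% = median plate neutral-control signal and 100% = twice that signal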
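Assay system: LDL receptor-deficient CHO ldlA cells overexpressing murine SR-BI / Medium: BSA-supplemented, HEPES-buffered Ham's F12, pH 7.4 / Probe or stimulus: DiI-labelled HDL at 10 µg/mL final / Timing: compound with DiI-HDL co-incubation, 3 h at 37 °C / Technique: bottom-read cell fluorescence after medium removal, ex 550/em 595 nm / Measure: HDL uptake via cellular fluorescence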
Rin1-Abl PPI inh: inhibitors of Rin1-Abl protein binding, primary screen, biochemical, TR-FRET. Tyrosine-protein kinase ABL1 (Homo sapiens) + Ras and Rab interactor 1 (Homo sapiens), …. inhibition, % at 7.35 µM. 360,000 compounds, 0.4% hits. AID 588664, 2011; in the data active = inhibition above about 5%, passing the limit was not always enough
SR-BI HDL uptake: inhibitors of SR-BI mediated HDL lipid uptake, primary screen, ldlA[mSR-BI] cells, fluorescence, single point. ldlA[mSR-BI] CHO cells, DiI-HDL uptake fluorescence, 3 h. 320,000 compounds, 0.96% hits. Scavenger receptor class B member 1 (Mus musculus), Q61009. inhibition, % at 12.5 µM;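 active = mean replicate inhibition of at least 70% and a set share of replicates each scoring 70 or more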;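 also: 0% = median of neutral control wells and 100% = median of positive control wells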
GRK2 aptamer HTS: compounds blocking aptamer binding on GRK2 – biochemical, human GRK2, bead flow cytometry, HTS, primary screen. Beta-adrenergic receptor kinase 1 (Homo sapiens), P25098. FAM-aptamer displacement from GRK2. inhibition of aptamer binding, % at 10 µM. 330,000 compounds, 0.59% hits. AID 488847, 2010;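 active = inhibition of aptamer binding above 40%, roughly 3 SD of noise, on plates passing a quality check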;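 also: median bead fluorescence of bound FAM aptamer so fluorescent compounds give negative values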
Target sequence (P25098 whole entry, looked up): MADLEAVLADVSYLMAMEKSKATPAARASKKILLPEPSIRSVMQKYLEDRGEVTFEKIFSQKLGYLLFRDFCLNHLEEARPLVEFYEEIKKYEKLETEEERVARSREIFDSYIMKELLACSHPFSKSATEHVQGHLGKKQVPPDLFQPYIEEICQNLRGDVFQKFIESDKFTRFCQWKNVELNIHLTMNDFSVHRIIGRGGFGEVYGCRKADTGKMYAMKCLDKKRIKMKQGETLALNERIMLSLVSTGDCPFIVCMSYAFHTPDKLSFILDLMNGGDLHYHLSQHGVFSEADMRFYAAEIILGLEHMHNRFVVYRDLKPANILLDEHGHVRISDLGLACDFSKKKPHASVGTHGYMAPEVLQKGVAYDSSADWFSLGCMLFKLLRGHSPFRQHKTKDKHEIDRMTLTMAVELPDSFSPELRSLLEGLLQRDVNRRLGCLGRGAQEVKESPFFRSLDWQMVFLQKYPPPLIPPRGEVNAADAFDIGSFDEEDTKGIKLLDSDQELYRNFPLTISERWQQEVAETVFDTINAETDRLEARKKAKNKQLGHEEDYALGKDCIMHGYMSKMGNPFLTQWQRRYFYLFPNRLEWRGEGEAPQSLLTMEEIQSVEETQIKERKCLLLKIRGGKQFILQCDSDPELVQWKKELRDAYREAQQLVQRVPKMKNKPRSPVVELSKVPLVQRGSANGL
Rin1 Abl conf: Rin1-Abl binding inhibitor retest, confirmation, biochemical, TR-FRET. shares compounds with Rin1-Abl PPI inh. purified proteins. inhibition, % at 7.35 µM. 1,300 compounds, 49% hits
GFP quench: GFP fluorescence inhibitors and quenchers, artefact control for Rin1-Abl interaction inhibitor project, biochemical | shares compounds with Rin1-Abl PPI inh | inhibitors/quenchers counterscreen | inhibition, % at 6.75 µM | 1,300 compounds, 8.5% hits | AID 602125, 2011;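 also: ABL1-eGFP fusion protein alone without its partner RIN1-SBP; 0% = protein with vehicle and 100% = wells lacking protein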
Active calls of the source: *; nt = no result given. Most compounds without a hit are left out; they make up all but 1.9% or so of the library. Rule as the data show it, unless noted: active = inhibition above about 6.5%; inactive = the rest.

SMILES	SR-BI DiI-HDL act	Rin1-Abl PPI inh	SR-BI HDL uptake	GRK2 aptamer HTS	Rin1 Abl conf	GFP quench
COc1ccccc1CNc1nc(NCCNC(C)=O)c2sccc2n1	nt	19*	nt	nt	15*	0
CCc1nonc1NC(=O)COc1ccc(Cl)c(C)c1	-1	-4	1	6	nt	nt
COc1cc(OC)c2c(c1O)OC(c1ccccc1)CC2=O (stereo not drawn)	2	16*	-2	1	9.2*	2
COc1ccc(NC(=O)C2(C)Cc3c(-c4cccc(C(N)=O)c4)ccnc3O2)cc1 (stereo not drawn)	nt	10*	nt	nt	3	1
O=C(Nc1c2c(nn1-c1ccccc1)CS(=O)(=O)C2)c1ccc(Br)o1	nt	-4	nt	nt	nt	nt
Cc1ccc(NC(=O)c2cnccn2)cc1S(=O)(=O)N1CCCCCC1	-30	2	30	10	nt	nt
CCOC(=O)C1(CCOc2ccccc2)CCN(Cc2cccc(OC)c2O)CC1	19	-1	-19	3	nt	nt
C/C=C(\C)C(=O)OC1c2c(ccc3ccc(=O)oc23)OC(C)(C)C1OC(C)=O (stereo not drawn)	7	1	-7	0	nt	nt
O=C(Nc1ccc([N+](=O)[O-])cc1)C(c1ccccc1)c1ccccc1	nt	7	nt	nt	nt	nt
CCN(CC)C(=O)c1cccc(-c2csc(C(NC(C)=O)c3cccc(OC)c3)n2)c1 (stereo not drawn)	nt	-1	nt	nt	nt	nt
COc1ccc(OC)c(NC(=O)CC2C(=O)NCCN2C(=O)Nc2cccc(Cl)c2)c1 (stereo not drawn)	4	9.2*	-4	0	13*	1
CCC(=O)NC(c1ccco1)c1cc(Br)c2cccnc2c1O (stereo not drawn)	nt	7.9*	nt	nt	8.1*	4
CCCCn1c(N)c(N(CCC(C)C)C(=O)C2CCN(C(=O)c3ccccc3C)CC2)c(=O)[nH]c1=O	17	8.4*	-17	7	-3	0
Cc1ccc(C(=O)O/N=C(\N)c2cccnc2)cc1[N+](=O)[O-]	31	6.9*	-31	2	-1	-2
O=c1cc(CO)oc(CN2CCN(Cc3ccccc3)CC2)c1O	17	5	-17	2	nt	nt
CC(C)(C)CC(=O)Nc1ccc(S(=O)(=O)NC2=NCCCCC2)cc1	11	4	-11	6	nt	nt
Cc1c(N=NC2=C(O)CC(C)(C)CC2=O)c(=O)n(-c2ccccc2)n1C	19	10*	-19	0	2	3
Oc1c(C(c2ccccn2)N2CCCCC2)cc(Cl)c2cccnc12 (stereo not drawn)	55	22*	-55	2	14*	2
COCCNC(=O)C1CCCN(C(=O)c2ccc(SC(F)(F)F)cc2)CC1 (stereo not drawn)	nt	0	nt	nt	nt	nt
CCC[C@H]1CN(c2ccccc2)C(=O)[C@@H]1CC(=O)Nc1ccc(Br)cc1	nt	-3	nt	nt	nt	nt
Brc1ccc(N=NNc2ccccc2)cc1	26	5.8*	-26	0	-2	-1
CCCCn1c(NS(=O)(=O)c2ccccc2)c(S(=O)(=O)c2ccc(C)cc2)c2nc3ccccc3nc21	-5	22*	5	0	11*	-1
O=c1c(CO)cc(CO)cc(CO)c1O	nt	31*	nt	0	30*	13*
Cc1cc(C)c(S(=O)(=O)N2CCCC(C(=O)N3CCOCC3)C2)c(C)c1 (stereo not drawn)	nt	11*	-20	3	8.9*	-1
COc1ccc(C(=O)Nc2cc(Cl)ccc2C(=O)O)cc1	5	2	-5	1	nt	nt
Cc1cc(Cl)ccc1-c1cc2nc(NCCCN(C)C)n(C)c(=O)c2s1	nt	0	nt	nt	nt	nt
Cc1cccc(NC(=S)NNc2ncc(C(F)(F)F)cc2Cl)c1	-15	-3	15	3	nt	nt
Cc1cc2nc3ccc(N(C)C)cc3nc2cc1N	1	15*	-1	24	-12	34*

Compound activity (PubChem BioAssay)
